{
  "source": "ChEMBL document CHEMBL5674881",
  "about": "“The therapeutic properties of resminostat for hepatocellular carcinoma” (2018)",
  "key": {"Hep 3B2 [1]": {"tested_on": "Hep 3B2", "test": "Anti-proliferative activity against human Hep3B cells assessed as reduction in cell viability at7 nM incubated for 24 hrs by Fluoro Fire-Blue ProViaTox assay", "type": "functional, cell-based", "details": "dose 7.0 nM"}, "Hep 3B2 [2]": {"tested_on": "Hep 3B2", "test": "Anti-proliferative activity against human Hep3B cells assessed as reduction in cell viability at 1 uM incubated for 24 hrs by Fluoro Fire-Blue ProViaTox assay", "type": "functional, cell-based"}, "Hep 3B2 [3]": {"tested_on": "Hep 3B2", "test": "Anti-proliferative activity against human Hep3B cells assessed as reduction in cell viability at 20 uM incubated for 24 hrs by Fluoro Fire-Blue ProViaTox assay", "type": "functional, cell-based"}, "Hep 3B2 [4]": {"tested_on": "Hep 3B2", "test": "Downregulation of HDAC1 expression in human Hep3B cells at 50 nM incubated for 24 hrs by qRT-PCR analysis", "type": "functional, cell-based"}, "Hep 3B2 [5]": {"tested_on": "Hep 3B2", "test": "Antiinflammatory activity against human Hep3B cells assessed as reduction in p65 RNA expression level at 50 nM incubated for 24 hrs in presence of SGBS CM by qRT-PCR analysis", "type": "functional, cell-based", "in_short": "(§1)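 Hep3B treated 24 h with 17-AAG 50 nM, alone, with 30% SGBS conditioned medium, or with resminostat 80 nM. p65 RNA measured by RT-PCR. Nuclear p65 protein measured by transcription-factor ELISA: nuclear extract bound to NFκB consensus-duplex plate for 1 h at room temperature, then anti-p65 and HRP secondary antibodies, then chemiluminescence read. n = 3.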"}, "Hep 3B2 [6]": {"tested_on": "Hep 3B2", "test": "Antiinflammatory activity against human Hep3B cells assessed as reduction in nuclear protein expression level of p65 […] at 50 nM incubated for 24 hrs in presence of SGBS CM by […] analysis", "type": "functional, cell-based", "in_short": "as §1"}, "Hep 3B2 [7]": {"tested_on": "Hep 3B2", "test": "Antiinflammatory activity against human Hep3B cells assessed as reduction in resminostat-induced p65 RNA expression level at 50 nM incubated for 24 hrs by qRT-PCR analysis relative to control", "type": "functional", "design": "scale not given: the % may be the effect or the level left", "in_short": "as §1"}, "Hep 3B2 [8]": {"tested_on": "Hep 3B2", "test": "Antiinflammatory activity against human Hep3B cells assessed as reduction in nuclear protein expression level of p65 […] at 50 nM incubated for 24 hrs by […] analysis", "type": "functional, cell-based", "in_short": "as §1"}, "Hep 3B2 [9]": {"tested_on": "Hep 3B2", "test": "Anti-proliferative activity against human Hep3B cells assessed as reduction in cell viability at 50 nM measured after 24 hrs by Fluoro Fire-Blue ProViaTox assay", "type": "functional, cell-based"}, "Hep 3B2 [10]": {"tested_on": "Hep 3B2", "test": "Downregulation of HDAC2 expression in human Hep3B cells at 50 nM incubated for 24 hrs by qRT-PCR analysis", "type": "functional, cell-based"}},
  "note": "The source made the active and inactive calls. The rule behind the calls is not given here.",
  "data": [
    {"smiles": "CCCc1cc(C)[nH]c(=O)c1CNC(=O)c1cc(-c2ccnc(N3CCN(C)CC3)c2)cc2c1cnn2C(C)C", "values": [
      {"measurement": "Activity", "setting": "Hep 3B2 [1]", "result": "Active"}
    ]},
    {"smiles": "COc1cccc2c1C(=O)c1c(O)c3c(c(O)c1C2=O)C[C@@](O)(C(=O)CO)C[C@@H]3O[C@H]1C[C@H](N)[C@H](O)[C@H](C)O1", "values": [
      {"measurement": "Activity", "setting": "Hep 3B2 [2]", "result": "Active"}
    ]},
    {"smiles": "Nc1nccc2c1ncn2[C@@H]1C=C(CO)[C@@H](O)[C@H]1O", "values": [
      {"measurement": "Activity", "setting": "Hep 3B2 [3]", "result": "Active"}
    ]},
    {"smiles": "C=CCNC1=C2C[C@@H](C)C[C@H](OC)[C@H](O)[C@@H](C)/C=C(\\C)[C@H](OC(N)=O)[C@@H](OC)/C=C\\C=C(/C)C(=O)NC(=CC1=O)C2=O", "note": "[TANESPIMYCIN]", "values": [
      {"measurement": "Activity", "setting": "Hep 3B2 [4]", "result": "Active"},
      {"measurement": "Activity", "setting": "Hep 3B2 [5]", "result": "Active"},
      {"measurement": "Activity", "setting": "Hep 3B2 [6]", "result": "Active"},
      {"measurement": "Activity", "setting": "Hep 3B2 [7]", "result": 100, "unit": "%"},
      {"measurement": "Activity", "setting": "Hep 3B2 [8]", "result": "Active"},
      {"measurement": "Activity", "setting": "Hep 3B2 [9]", "result": "Active"},
      {"measurement": "Activity", "setting": "Hep 3B2 [10]", "result": "Active"}
    ]}
  ]
}
